This is a sample that favours compounds with a hit; in the whole collection about 2.5% have one here.
NPY-Y1 antag = NPY-Y1 (human) receptor antagonism; hit rate 1% among 200,000; HEK293-CNG Y1 cells, membrane potential fluorescence; NPY at EC95, then isoproterenol; AID 1040; inhibition, % at 3.6 µM; P25929;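 active = inhibition above the campaign mean inhibition of all tested compounds plus 3 SD, cut at about 20% in these data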
Target sequence (P25929 whole entry, looked up): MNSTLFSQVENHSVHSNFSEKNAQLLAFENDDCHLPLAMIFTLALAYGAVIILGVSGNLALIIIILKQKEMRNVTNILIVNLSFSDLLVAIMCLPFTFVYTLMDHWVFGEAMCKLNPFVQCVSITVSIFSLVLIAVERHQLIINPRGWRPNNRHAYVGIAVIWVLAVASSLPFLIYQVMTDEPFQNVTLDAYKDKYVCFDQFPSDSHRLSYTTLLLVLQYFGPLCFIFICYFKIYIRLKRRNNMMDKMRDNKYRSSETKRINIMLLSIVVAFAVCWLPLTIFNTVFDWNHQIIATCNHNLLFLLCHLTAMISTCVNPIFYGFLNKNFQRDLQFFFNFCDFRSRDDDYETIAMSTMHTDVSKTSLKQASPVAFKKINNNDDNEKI
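Assay system: HEK293 Y1/CNG channel cell line; Doses: single compound dose of 3.6 µM, 0.4% DMSO; Timing: dye 3 h, compound 60 min room temperature, stimulation 45 min; Technique: Membrane-potential fluorescent dye readout; Measure: % inhibition of NPY effect.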
INS promoter inh = TRM-6 insulin promoter activity inhibition; inhibition, % at 2 µM; hit rate 0.9% among 130,000; TRM-6 cells, insulin promoter-eGFP reporter, imaging; reporter expression induced with tamoxifen;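 active = inhibition above the mean plus 3 SD, with well images judged a real hit on visual review, cut at about 60% in these data, passing the limit was not always enough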
NPY2 pot ag = potentiators or agonists of human neuropeptide Y receptor Y2. hit rate 0.45% among 220,000. activation, % at 3.6 µM. cells expressing NPY-Y2, potentiator/agonist read-out. AID 1359. P49146; in the data active = activation above about 27%;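 also: cells stimulated with NPY near EC25 plus isoproterenol at EC100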
NPY-Y2 antag = antagonists of human neuropeptide Y receptor Y2. NPY-Y2 expressing cells, antagonist mode. hit rate 0.99% among 140,000. P49146. inhibition, % at 2.7 µM; in the data active = inhibition above about 17%
Ins promoter up = MIN6 insulin promoter up-regulation; MIN6 insulin promoter-GFP reporter, high-content imaging; stronger effect = higher value; z-score at 5 µM; hit rate 0.3% among 190,000; AID 1625;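 active = z-score above 3 at 5 µM with at least 500 cells counted in the well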
NPY1 pot ag = potentiates or activates human NPY-Y1 receptor; NPY-Y1 expressing cells, potentiator/agonist activation; hit rate 0.37% among 220,000; activation, % at 3.6 µM; AID 1304; P25929; in the data active = activation above about 33%, passing the limit was not always enough;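 also: cells stimulated with NPY at EC10 then isoproterenol at EC100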
Numbers stand for hits.

Results for Cc1ccc(C2=Nc3ccccc3N=C(C(Cl)Cl)C2)cc1 ?
NPY-Y1 antag: inactive; INS promoter inh: 82.3; NPY2 pot ag: inactive; NPY1 pot ag: inactive

How did COc1ccc(S(=O)(=O)Nc2ccc3c(c2)n(C)c(=O)n3C)cc1 do in these assays?
NPY-Y1 antag: inactive; INS promoter inh: inactive; NPY2 pot ag: inactive; Ins promoter up: inactive; NPY1 pot ag: inactive

Results for Cc1cccc(OCC(=O)O/N=C(\N)Cc2ccc(Cl)cc2)c1 ?
NPY-Y1 antag: inactive; INS promoter inh: inactive; NPY2 pot ag: inactive; NPY-Y2 antag: 23; Ins promoter up: inactive; NPY1 pot ag: inactive

How did Cc1cc2c(c(SCC(=O)Nc3ccc(C)c(C)c3)n1)C(=O)OC2 do in these assays?
NPY-Y1 antag: inactive; INS promoter inh: inactive; NPY2 pot ag: inactive; Ins promoter up: inactive; NPY1 pot ag: inactive

How did CCN(CC)CCNC(CC(=O)Nc1ccc(Cl)cc1Cl)C(=O)O (configuration not stated) do in these assays?
NPY-Y1 antag: inactive; INS promoter inh: 94; NPY2 pot ag: inactive; NPY-Y2 antag: inactive; NPY1 pot ag: inactive

How did CC(=O)Nc1ccc(NC(=O)Cc2ccc(S(=O)(=O)N3CCCCC3)s2)cc1 do in these assays?
NPY-Y1 antag: inactive; INS promoter inh: 80.0; NPY2 pot ag: inactive; NPY-Y2 antag: inactive; NPY1 pot ag: inactive

Results for CCN(CCNC(=O)C1CCN(S(=O)(=O)CC)CC1)c1ccccc1 ?
NPY-Y1 antag: inactive; INS promoter inh: inactive; NPY2 pot ag: inactive; NPY-Y2 antag: inactive; Ins promoter up: inactive; NPY1 pot ag: inactive

What do the screens show for `Cc1ccc(-n2ncc(C(=O)Nc3ccc(Cl)cc3)c2C2CCNCC2)cc1C`?
NPY-Y1 antag: 20; INS promoter inh: inactive; NPY2 pot ag: inactive; Ins promoter up: inactive; NPY1 pot ag: inactive

What do the screens show for `CC1CN(CC(O)COc2ccccc2C(C)(C)C)CC(C)O1` (configuration not stated)?
NPY-Y1 antag: inactive; INS promoter inh: inactive; NPY2 pot ag: 83.8; NPY-Y2 antag: inactive; Ins promoter up: inactive; NPY1 pot ag: 100.4

How did O=C1N(Cc2cccc(Cl)c2)C[C@@H]2C[C@@H](c3cccn3-c3ccccn3)N3CCC[C@@]123 do in these assays?
NPY-Y1 antag: inactive; INS promoter inh: inactive; NPY2 pot ag: inactive; Ins promoter up: inactive; NPY1 pot ag: inactive

What do the screens show for `CC(=O)OCCNc1cc(N2CCN(C)CC2)c2noc3c2c1C(=O)c1ccccc1-3`?
NPY-Y1 antag: inactive; INS promoter inh: inactive; NPY2 pot ag: 33.1; NPY-Y2 antag: inactive; Ins promoter up: inactive; NPY1 pot ag: 48.8

Results for Cn1ccnc1SCC(=O)Nc1cc(S(=O)(=O)N2CCOCC2)ccc1Cl ?
NPY-Y1 antag: inactive; INS promoter inh: inactive; NPY2 pot ag: inactive; NPY-Y2 antag: inactive; Ins promoter up: inactive; NPY1 pot ag: inactive

Results for O=C1CCC(C(=O)NCc2ccc3c(c2)OCO3)N1 (configuration not stated) ?
NPY-Y1 antag: inactive; NPY2 pot ag: inactive; Ins promoter up: inactive; NPY1 pot ag: inactive

Results for O=c1[nH]c(SCc2ccccc2[N+](=O)[O-])nc2nc[nH]c12 ?
NPY2 pot ag: inactive; Ins promoter up: inactive; NPY1 pot ag: inactive

Results for Cc1ccc(NS(=O)(=O)c2cc([N+](=O)[O-])ccc2NNC(=S)Nc2cc(C)ccc2C)c(C)c1 ?
NPY-Y1 antag: inactive; INS promoter inh: inactive; NPY2 pot ag: inactive; NPY-Y2 antag: inactive; Ins promoter up: inactive; NPY1 pot ag: inactive

What do the screens show for `Cc1cc(C)nc(NC(=O)c2cc(Br)ccc2Cl)n1`?
NPY-Y1 antag: inactive; NPY2 pot ag: inactive; Ins promoter up: inactive; NPY1 pot ag: inactive

How did CC12COC3(C(=O)Nc4ccccc4)CC1CCC32C (configuration not stated) do in these assays?
NPY-Y1 antag: inactive; NPY2 pot ag: inactive; Ins promoter up: inactive; NPY1 pot ag: inactive

Results for Cc1cc(Oc2ccccc2F)nc(NCc2ccccc2)n1 ?
NPY-Y1 antag: 26; INS promoter inh: inactive; NPY2 pot ag: inactive; NPY-Y2 antag: 24; Ins promoter up: inactive; NPY1 pot ag: inactive

Results for COC(=O)c1c(-c2ccc(OC)c(OC)c2)csc1N ?
NPY-Y1 antag: inactive; INS promoter inh: 80; NPY2 pot ag: inactive; NPY-Y2 antag: inactive; Ins promoter up: inactive; NPY1 pot ag: inactive

How did O=C(Nc1ccccc1)c1ccccc1NS(=O)(=O)c1ccc(Cl)s1 do in these assays?
NPY-Y1 antag: inactive; INS promoter inh: inactive; NPY2 pot ag: inactive; NPY-Y2 antag: inactive; Ins promoter up: inactive; NPY1 pot ag: inactive

Results for CCN(CC)c1ccc(/C=C(\C#N)c2nc(-c3cccs3)c(NC(C)=O)s2)cc1 ?
NPY-Y1 antag: inactive; NPY2 pot ag: inactive; NPY-Y2 antag: inactive; Ins promoter up: 17; NPY1 pot ag: inactive

What do the screens show for `COC(=O)/C(=C\c1ccc2c(c1)c1ccccc1n2C)NC(=O)c1ccccc1`?
NPY-Y1 antag: inactive; INS promoter inh: inactive; NPY2 pot ag: inactive; NPY-Y2 antag: inactive; NPY1 pot ag: inactive

Results for Cc1cc(C(=O)NCc2ccccc2)c(=O)[nH]c1C ?
NPY-Y1 antag: inactive; INS promoter inh: 73; NPY2 pot ag: inactive; NPY-Y2 antag: inactive; Ins promoter up: inactive; NPY1 pot ag: inactive

What do the screens show for `COc1cccc2c1OC1(C)CC2/C(=C(\C)O)C(=O)N1` (configuration not stated)?
NPY-Y1 antag: inactive; INS promoter inh: 91; NPY2 pot ag: inactive; NPY-Y2 antag: inactive; Ins promoter up: inactive; NPY1 pot ag: inactive

What do the screens show for `CCSc1nnc(NC(=O)CCc2ccccc2)s1`?
NPY-Y1 antag: inactive; INS promoter inh: inactive; NPY2 pot ag: inactive; NPY-Y2 antag: inactive; Ins promoter up: inactive; NPY1 pot ag: inactive

Results for CC(=O)OCC(=O)C1(O)CCC2C3CCC4=CC(=O)C=CC4(C)C3C(O)CC21C (configuration not stated) ?
NPY2 pot ag: inactive; NPY1 pot ag: inactive

How did Cc1ccc(Nc2nc(N3CCOCC3)c3ccccc3n2)cc1 do in these assays?
NPY-Y1 antag: 23; NPY2 pot ag: inactive; NPY-Y2 antag: inactive; Ins promoter up: inactive; NPY1 pot ag: inactive

How did C=CCN1C(=Nc2cccnc2)SCC1(O)c1ccc(C)cc1 (configuration not stated) do in these assays?
NPY-Y1 antag: inactive; INS promoter inh: inactive; NPY2 pot ag: inactive; NPY-Y2 antag: 21.4; Ins promoter up: inactive; NPY1 pot ag: inactive

How did COc1ccc(N=c2oc3cc(O)ccc3cc2C(=O)NCC2CCCO2)c(OC)c1 (configuration not stated) do in these assays?
NPY-Y1 antag: 30; INS promoter inh: inactive; NPY2 pot ag: inactive; NPY-Y2 antag: 31; Ins promoter up: inactive; NPY1 pot ag: inactive

How did O=C(Nc1ccc2c(c1)S(=O)(=O)N=C1CCCCCN12)c1ccccc1Cl do in these assays?
NPY-Y1 antag: inactive; NPY2 pot ag: inactive; Ins promoter up: inactive; NPY1 pot ag: inactive

What do the screens show for `COc1cccc(N=c2oc3ccc(OC)cc3cc2-c2nc3ccccc3[nH]2)c1`?
NPY-Y1 antag: inactive; INS promoter inh: inactive; NPY2 pot ag: inactive; NPY-Y2 antag: inactive; Ins promoter up: inactive; NPY1 pot ag: inactive

How did C(=N\N=C\c1cccnc1)/c1cccnc1 do in these assays?
NPY-Y1 antag: inactive; INS promoter inh: inactive; NPY2 pot ag: inactive; NPY-Y2 antag: inactive; Ins promoter up: inactive; NPY1 pot ag: inactive
